Results published in ChEMBL document CHEMBL1124534, “Synthesis, mechanism of action, and biological evaluation of mitosenes” (1989).
≈ marks a conversion by molar mass, not a printed value.

How the values were obtained:
[1] = test system: A204; experiment: In vitro antitumor activity against A204 rhabdomyosarcoma tumor cell line was determined; format: functional; details: Homo sapiens, read-out: ID50 (the source's name)
Procedure, shortened: (§1)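 Cell growth inhibition in vitro measured by the PIT method, with mitomycin C as positive reference.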

[2] = test system: L1210; experiment: In vitro antitumor activity against L1210 lymphocytic leukemia tumor cell line was determined; format: functional; details: Mus musculus, read-out: ID50 (the source's name)
Procedure, shortened: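 Inhibition of L1210 leukemia colony formation in vitro, with mitomycin C as positive reference.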

[3] = test system: WiDr; experiment: In vitro antitumor activity against WiDr colon carcinoma tumor cell line was determined; format: functional; details: Homo sapiens, read-out: ID50 (the source's name); procedure, shortened: as §1
[4] = test system: Mus musculus; experiment: Body wieght treated/body weight untreated controls of compound (40 mg/Kg) was evaluated in vivo for antitumor activity against MAC 16 in female NMRI mice on day 12; format: functional
[5] = test system: Mus musculus; experiment: Body wieght treated/body weight untreated controls of compound (40 mg/Kg) was evaluated in vivo for antitumor activity against MAC 16 in female NMRI mice on day 4; format: functional
[6] = test system: Mus musculus; experiment: Percentage change in body weight [(day 6 - day 1)/ day 1] for antitumor activity against P388 Leukemia in CD2 mice at fractioned dose treatment of 25 mg/Kg; format: functional
Procedure, shortened: (§2)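 Mouse P388 leukemia model. Drugs were given intraperitoneally, either as a single injection or once daily for 9 consecutive days (fractioned schedule). Outcomes were median survival time in days, %T/C, and % body weight change.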

[7] = test system: Mus musculus; experiment: Percentage change in body weight [(day 6 - day 1)/ day 1] for antitumor activity against P388 Leukemia in CD2 mice at fractioned dose treatment of 70 mg/Kg; format: functional; details: in the assay text read “single dose treatment” for “fractioned dose treatment”; procedure, shortened: as §2
[8] = test system: Mus musculus; experiment: Mean relative body weight change of treated / mean relative body weight change of control when compound (50 mg/kg/day) administered to inhibit growth of human tumor xenograft GXF 97 was reported at day 21 in mice; format: functional
Procedure, shortened: (§3)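 GXF 97 xenograft grown subcutaneously in nude mice for 24 days, then randomized; ip dosing began 1 day later, given on days 1-4, with 4-5 mice per group. Read-out is mean relative body weight change of treated divided by mean relative body weight change of controls, in %.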

[9] = test system: Mus musculus; experiment: Percent change in body weight [(day 6 - day 1)/ day 1] when P388 Leukemic CD2 mice were treated with a compound (50 mg/Kg); format: functional
[10] = test system: Mus musculus; experiment: Percentage change in body weight [(day 6 - day 1)/ day 1] for antitumor activity against P388 Leukemia in CD2 mice at fractioned dose treatment of 18 mg/Kg; format: functional; procedure, shortened: as §2
[11] = test system: Mus musculus; experiment: Mean relative body weight change of treated / mean relative body weight change of control when compound (50 mg/kg/day) administered to inhibit growth of human tumor xenograft GXF 97 was reported at day 14 in mice; format: functional; procedure, shortened: as §3
[12] = test system: Mus musculus; experiment: Mean relative body weight change of treated / mean relative body weight change of control when compound (50 mg/kg/day) administered to inhibit growth of human tumor xenograft GXF 97 was reported at day 28 in mice; format: functional; procedure, shortened: as §3
[13] = test system: Mus musculus; experiment: Median survival time in days for antitumor activity against P388 Leukemia in CD2 mice at a single dose treatment of 50 mg/Kg; format: functional
Procedure, shortened: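 P388 leukemia-bearing mice were given one intraperitoneal injection. The read-out was median survival time in days, reported alongside %T/C and % body weight change.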

[14] = test system: Mus musculus; experiment: Median survival time in days for antitumor activity against P388 Leukemia in CD2 mice at fractioned dose treatment of 18 mg/Kg; format: functional
Procedure, shortened: (§4)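 P388 leukemia-bearing mice were dosed intraperitoneally once daily for 9 consecutive days (fractioned schedule). The read-out was median survival time in days, reported alongside %T/C and % body weight change.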

[15] = test system: Mus musculus; experiment: Median survival time in days for antitumor activity against P388 Leukemia in CD2 mice at fractioned dose treatment of 25 mg/Kg; format: functional; procedure, shortened: as §4
[16] = test system: Mus musculus; experiment: Percent inhibition of compound (50 mg/Kg) was evaluated in vivo for antitumor activity against MAC 13 in female NMRI mice on day 2; format: functional
Procedure, shortened: (§5)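 MAC 13 in female NMRI mice. Drugs were given in arachis oil BP by ip route on day 2 or day 29. % inhibition was derived from treated/untreated control tumor weight (volume); a negative value indicates stimulation.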

[17] = test system: Mus musculus; experiment: Percent inhibition of compound (50 mg/Kg) was evaluated in vivo for antitumor activity against MAC 13 in female NMRI mice on day 29; format: functional; procedure, shortened: as §5
[18] = test system: Mus musculus; experiment: Ability of intraperitoneally administered compound (50 mg/kg/day) to inhibit growth of human tumor xenograft GXF 97 was assessed on day 14 tested in five mice; format: functional
Procedure, shortened: (§6)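 GXF 97 human gastric xenograft grown subcutaneously in nude mice for 24 days, then randomized; dosing began 1 day later as ip injections on days 1-4. Groups had 4-5 mice. Tumor length and width were measured. %T/C = median relative tumor size of treated / median relative tumor size of controls.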

[19] = test system: Mus musculus; experiment: Ability of intraperitoneally administered compound (50 mg/kg/day) to inhibit growth of human tumor xenograft GXF 97 was assessed on day 21 tested in five mice; format: functional; procedure, shortened: as §6
[20] = test system: Mus musculus; experiment: Percent T/C ([…]) for antitumor activity against P388 Leukemia in CD2 mice at a single dose treatment of 50 mg/Kg; format: functional
Procedure, shortened: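 P388 leukemia mice given a single intraperitoneal injection. Median survival time (days) and body weight change were recorded. %T/C was derived from the survival of treated versus control mice.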

[21] = test system: Mus musculus; experiment: Percent T/C ([…]) for antitumor activity against P388 Leukemia in CD2 mice at fractioned dose treatment of 18 mg/Kg; format: functional; procedure, shortened: as §2
[22] = test system: Mus musculus; experiment: Percent T/C ([…]) for antitumor activity against P388 Leukemia in CD2 mice at fractioned dose treatment of 25 mg/Kg; format: functional; procedure, shortened: as §2
[23] = test system: Mus musculus; experiment: Percent T/C ([…]) for antitumor activity against P388 Leukemia in CD2 mice at fractioned dose treatment of 70 mg/kg; format: functional; details: in the assay text read “single dose” for “fractioned dose”; procedure, shortened: as §2
[24] = test system: Mus musculus; experiment: Ability of intraperitoneally administered compound (50 mg/kg/day) to inhibit growth of human tumor xenograft GXF 97 was assessed on day 28 tested in five mice; format: functional; procedure, shortened: as §6
[25] = test system: Mus musculus; experiment: Relative tumor size on day 28 was reported when compound (50 mg/kg/day) administered to inhibit growth of human tumor xenograft GXF 97 in mice tested after 28 days; format: functional
Procedure, shortened: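 GXF 97 human gastric xenograft grown subcutaneously in nude mice for 24 days, then mice randomized; treatment began 1 day later. Fractioned ip injections on days 1-4, or single iv injection on day 1; 4-5 mice per group. Tumor size from length and width; relative tumor size (% of controls) read at day 28.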

[26] = test system: Mus musculus; experiment: Compound (40 mg/Kg) was evaluated in vivo for antitumor activity against MAC 16 in female NMRI mice on day 12 and ratio of tumor weight of treated to that of control was determined; format: functional
[27] = test system: Mus musculus; experiment: Compound (40 mg/Kg) was evaluated in vivo for antitumor activity against MAC 16 in female NMRI mice on day 4 and ratio of tumor weight of treated to that of control was determined; format: functional
[28] = test system: Mus musculus; experiment: Median survival time in days for antitumor activity against P388 Leukemia in CD2 mice at single dose treatment of 70 mg/kg
[29] = test system: Mus musculus; experiment: Compound (50 mg/Kg) was evaluated in vivo for antitumor activity against MAC 13 in female NMRI mice on day 2 and ratio of tumor weight of treated to that of control was determined
[30] = test system: Mus musculus; experiment: Compound (50 mg/Kg) was evaluated in vivo for antitumor activity against MAC 13 in female NMRI mice on day 29 and ratio of tumor weight of treated to that of control was determined

SMILES: CCNC(=O)OCc1c2c(n3c1C(O)CC3)C(=O)C=C(OC)C2=O (stereo not given)
- IC50 [1]: 0.001 µg/mL (≈ 0.00299 µM)
- IC50 [2]: 0.118 µg/mL (≈ 0.353 µM)
- IC50 [3]: 0.029 µg/mL (≈ 0.0867 µM)

SMILES: CCNC(=O)OCc1c2c(n3c1C(O)CC3)C(=O)C(C)=C(OC)C2=O (stereo not given)
- IC50 [1]: 0.001 µg/mL (≈ 0.00287 µM)
- IC50 [2]: 0.206 µg/mL (≈ 0.591 µM)
- IC50 [3]: 0.051 µg/mL (≈ 0.146 µM)

SMILES: COC1=C(Br)C(=O)c2c(c(COC(C)=O)c3n2CCC3OC(C)=O)C1=O (stereo not given)
- IC50 [1]: 0.479 µg/mL (≈ 1.12 µM)
- IC50 [2]: 0.217 µg/mL (≈ 0.509 µM)
- IC50 [3]: 0.492 µg/mL (≈ 1.15 µM)

SMILES: CCCC(=O)OCc1c2c(n3c1C(OC(=O)CCC)CC3)C(=O)C(C)=C(OC)C2=O (stereo not given)
- IC50 [1]: 0.021 µg/mL (≈ 0.0503 µM)
- IC50 [2]: > 0.64 µg/mL
- IC50 [3]: 0.069 µg/mL (≈ 0.165 µM)

SMILES: COC1=C(Br)C(=O)c2c(c(COC(C)=O)c3n2CCCC3OC(C)=O)C1=O (stereo not given)
- IC50 [1]: 4.14 µg/mL (≈ 9.39 µM)
- IC50 [2]: 1.12 µg/mL (≈ 2.54 µM)
- IC50 [3]: 6.49 µg/mL (≈ 14.7 µM)

SMILES: COC1=CC(=O)c2c(c(CO)c3n2CCCC3O)C1=O (stereo not given)
- IC50 [1]: 1.2 µg/mL (≈ 4.31 µM)
- IC50 [2]: 1.33 µg/mL (≈ 4.78 µM)
- IC50 [3]: 2.17 µg/mL (≈ 7.83 µM)

SMILES: CCNC(=O)OCc1c2c(n3c1C(O)CCC3)C(=O)C=C(OC)C2=O (stereo not given)
- IC50 [1]: < 0.1 µg/mL
- IC50 [2]: 0.942 µg/mL (≈ 2.7 µM)
- IC50 [3]: 0.18 µg/mL (≈ 0.517 µM)

SMILES: COC1=C(C)C(=O)c2c(c(CO)c3n2CCC3O)C1=O (stereo not given)
- IC50 [1]: 0.641 µg/mL (≈ 2.31 µM)
- IC50 [2]: 2.6 µg/mL (≈ 9.39 µM)
- BW [4]: 93%
- BW [5]: 118%
- BWC [6]: 17.1%
- BWC [7]: -0.9%
- BWC [8]: 107.2%
- BWC [9]: 2.5%
- BWC [10]: 17.3%
- BWC [11]: 103.8%
- BWC [12]: 103.4%
- MST [13]: 11 days
- MST [14]: 11 days
- MST [15]: 11 days
- I [16]: 3%
- I [17]: -21%
- T/C [18]: 12.6%
- T/C [19]: 4.8%
- T/C [20]: 100%
- T/C [21]: 100%
- T/C [22]: 100%
- T/C [23]: 91%
- T/C [24]: 3.1%
- Relative TS [25]: 20.6%
- T/C [26]: 89%
- T/C [27]: 102%
- IC50 [3]: 1.33 µg/mL (≈ 4.81 µM)
- MST [28]: 10 days
- T/C [29]: 97%
- T/C [30]: 121%

SMILES: COC1=C(C)C(=O)c2c(c(COC(C)=O)c3n2CCCC3OC(C)=O)C1=O (stereo not given)
- IC50 [1]: < 0.1 µg/mL
- IC50 [2]: 1.54 µg/mL (≈ 4.1 µM)
- IC50 [3]: 0.171 µg/mL (≈ 0.456 µM)

SMILES: COC1=CC(=O)c2c(c(CO)c3n2CCC3O)C1=O (stereo not given)
- IC50 [1]: 2.6 µg/mL (≈ 9.87 µM)
- IC50 [2]: 1.15 µg/mL (≈ 4.35 µM)
- IC50 [3]: 2.6 µg/mL (≈ 9.87 µM)

SMILES: CCNC(=O)OCc1c2c(n3c1C(O)CCC3)C(=O)C(C)=C(OC)C2=O (stereo not given)
- IC50 [1]: 0.05 µg/mL (≈ 0.138 µM)
- IC50 [2]: 1.17 µg/mL (≈ 3.22 µM)
- IC50 [3]: 0.251 µg/mL (≈ 0.693 µM)

SMILES: CC(=O)OCc1c2c(n3c1C(OC(C)=O)CC3)C(=O)C(C)=C(N1CC1)C2=O (stereo not given)
- IC50 [1]: 0.001 µg/mL (≈ 0.00269 µM)
- IC50 [2]: 0.166 µg/mL (≈ 0.446 µM)
- IC50 [3]: 0.02 µg/mL (≈ 0.0537 µM)

SMILES: COC1=CC(=O)c2c(c(COC(C)=O)c3n2CCCC3OC(C)=O)C1=O (stereo not given)
- IC50 [1]: 0.133 µg/mL (≈ 0.368 µM)
- IC50 [2]: 0.582 µg/mL (≈ 1.61 µM)
- IC50 [3]: 0.115 µg/mL (≈ 0.318 µM)

SMILES: COC1=C(C)C(=O)c2c(c(CO)c3n2CCCC3O)C1=O (stereo not given)
- IC50 [1]: 2.69 µg/mL (≈ 9.23 µM)
- IC50 [2]: 3.72 µg/mL (≈ 12.8 µM)
- IC50 [3]: 5.89 µg/mL (≈ 20.2 µM)

SMILES: CCOC(=S)SCc1c2c(n3c1CCC3)C(=O)C(C)=C(OC)C2=O
- IC50 [1]: 0.585 µg/mL (≈ 1.6 µM)
- IC50 [2]: > 6.4 µg/mL
- IC50 [3]: 3.71 µg/mL (≈ 10.1 µM)

SMILES: COC1=CC(=O)c2c(c(COC(C)=O)c3n2CCCC3O)C1=O (stereo not given)
- IC50 [1]: 0.115 µg/mL (≈ 0.36 µM)
- IC50 [2]: 1.75 µg/mL (≈ 5.49 µM)
- IC50 [3]: 0.287 µg/mL (≈ 0.899 µM)
